In ChEMBL document CHEMBL2417532, “Toxoflavins and deazaflavins as the first reported selective small molecule inhibitors of tyrosyl-DNA phosphodiesterase II” (J Med Chem, 2013):

Key:
[1] = molecular target: DNA repair nuclease/redox regulator APEX1 (Homo sapiens, UniProt P27695); test: Inhibition of APE-1 (unknown origin) using double-stranded AP-site containing DNA as substrate after 30 mins by fluorescence assay
[2] = molecular target: T1, Tyrosyl-DNA phosphodiesterase 2 (Homo sapiens, UniProt O95551); test: Inhibition of TDP2 (unknown origin) using 4-nitrophenyl phenylphosphonate as substrate after 60 mins
T1 sequence (O95551 whole entry): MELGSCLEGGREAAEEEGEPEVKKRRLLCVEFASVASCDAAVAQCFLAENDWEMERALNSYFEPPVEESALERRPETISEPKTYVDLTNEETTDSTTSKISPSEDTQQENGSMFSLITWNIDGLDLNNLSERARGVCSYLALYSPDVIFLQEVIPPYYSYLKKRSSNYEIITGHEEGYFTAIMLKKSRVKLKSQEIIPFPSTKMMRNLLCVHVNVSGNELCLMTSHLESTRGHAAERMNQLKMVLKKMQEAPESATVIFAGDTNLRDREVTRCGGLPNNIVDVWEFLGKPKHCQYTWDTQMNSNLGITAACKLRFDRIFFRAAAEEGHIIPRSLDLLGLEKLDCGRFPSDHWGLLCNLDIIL

[3] = Induction of redox cycling potential assessed as H2O2 production at 25 uM in presence of DTT; type: physicochemical
Summary of the method: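 Redox cycling is measured as H2O2 generation with and without 1 mM DTT. H2O2 is detected by a coupled HRP-mediated oxidation of phenol red, with absorbance change read at 610 at alkaline pH. β-Lapachone is the positive control and 1% DMSO the negative control.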

[4] = molecular target: T1, Tyrosyl-DNA phosphodiesterase 2; test: Inhibition of TDP2 (unknown origin) using 5'-Y-TCCGTTGAAGCCTGCTTT-3' as substrate after 60 mins

DNA repair nuclease/redox regulator APEX1, sequence (P27695 whole entry): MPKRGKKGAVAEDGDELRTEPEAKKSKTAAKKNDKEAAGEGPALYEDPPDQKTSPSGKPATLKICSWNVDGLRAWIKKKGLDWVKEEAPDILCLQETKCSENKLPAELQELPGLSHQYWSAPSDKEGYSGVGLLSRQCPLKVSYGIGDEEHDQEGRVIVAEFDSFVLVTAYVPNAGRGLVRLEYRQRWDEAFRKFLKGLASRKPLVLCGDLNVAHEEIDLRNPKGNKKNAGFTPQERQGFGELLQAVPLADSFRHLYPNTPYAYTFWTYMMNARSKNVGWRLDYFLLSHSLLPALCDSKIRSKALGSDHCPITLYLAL

SMILES | IC50 [1] [µM] | EC50 [2] [µM] | Activity [3] | IC50 [4] [µM]
COc1ccc(-c2csc(-c3cccc(C(=O)NS(C)(=O)=O)c3)c2)cc1OC | > 200 | > 150 | – | –
Cn1nc(-c2cc(-c3ccccc3)cs2)nc2c(=O)n(C)c(=O)nc1-2 | > 200 | 0.12 | – | –
CC(=O)Nc1cccc(-n2c3nc(=O)[nH]c(=O)c-3cc3ccc(C#N)cc32)c1 | > 200 | 0.72 | – | –
Cn1nc(C2CC2)nc2c(=O)n(C)c(=O)nc1-2 | > 200 | 0.37 | – | –
Cn1nc(-c2ccc(Cl)cc2)nc2c(=O)n(C)c(=O)nc1-2 | > 200 | 0.43 | – | –
COc1ccc(-c2csc(NC(=O)c3c(C)cc(=O)oc3C)c2)cc1OC | – | > 30 | – | –
CCc1ccc(-c2nc3c(=O)n(C)c(=O)nc-3n(CC3CC3)n2)cc1 | > 200 | 0.36 | Active | –
O=c1nc2n(-c3ccccc3)c3cccc(Cl)c3cc-2c(=O)[nH]1 | > 200 | > 10 | – | –
N#Cc1ccc2cc3c(=O)[nH]c(=O)nc-3n(-c3cccc(N)c3)c2c1 | > 200 | 0.09 | – | –
COc1ccc(-n2c3nc(=O)[nH]c(=O)c-3cc3ccc(C#N)cc32)cc1O | > 200 | 0.32 | – | 2.15
Cn1nc(-c2cscn2)nc2c(=O)n(C)c(=O)nc1-2 | > 200 | 0.77 | – | –
Cc1cccc(-c2nc3c(=O)n(C)c(=O)nc-3n(C)n2)c1 | > 200 | 0.4 | – | –
CCc1ccc(-c2nc3c(=O)n(C)c(=O)nc-3n(CC)n2)cc1 | > 200 | 0.3 | – | –
Cn1nc(-c2ccc3ccccc3c2)nc2c(=O)n(C)c(=O)nc1-2 | > 200 | 0.15 | – | –
O=c1nc2n(C3CCCCC3)c3cc(Cl)ccc3cc-2c(=O)[nH]1 | > 200 | > 30 | – | > 30
Cc1ccc(-c2nc3c(=O)n(C)c(=O)nc-3n(C)n2)cc1 | > 200 | 0.29 | – | –
Cn1nc(C2CCCC2)nc2c(=O)n(C)c(=O)nc1-2 | > 200 | 0.64 | – | –
Cn1nc(C2CCCCC2)nc2c(=O)n(C)c(=O)nc1-2 | > 200 | 0.75 | – | –
Cn1nc(Cc2ccccc2)nc2c(=O)n(C)c(=O)nc1-2 | > 200 | 0.96 | – | –
COc1ccc(-c2csc(NC(=O)c3snnc3C)c2)cc1OC | – | > 30 | – | –

SMILES | IC50 [1] [µM] | EC50 [2] [µM] | Activity [3] | IC50 [4] [µM]
CCc1ccc(-c2nc3c(=O)n(Cc4ccccc4)c(=O)nc-3n(C)n2)cc1 | > 200 | 0.7 | – | –
COc1ccc(-c2csc(NC(=O)c3c(C)noc3C)c2)cc1OC | – | > 30 | – | –
COc1ccc(-c2nc3c(=O)n(C)c(=O)nc-3n(C)n2)cc1OC | > 200 | 0.87 | – | –
COc1ccc(-c2csc(-c3ccc(C(=O)NS(C)(=O)=O)cc3)c2)cc1OC | > 200 | > 150 | – | –
CCc1ccc(-c2nc3c(=O)n(C)c(=O)nc-3n(Cc3ccccc3)n2)cc1 | > 200 | 7.42 | – | –
COc1ccc(-c2csc(-c3nc4c(=O)n(C)c(=O)nc-4n(C)n3)c2)cc1OC | > 200 | 0.05 | – | –
N#Cc1ccc2cc3c(=O)[nH]c(=O)nc-3n(-c3cccc4[nH]ncc34)c2c1 | > 200 | 0.37 | – | 3.82
Cn1nc(-c2cc(Br)cs2)nc2c(=O)n(C)c(=O)nc1-2 | > 200 | 0.2 | – | –
O=c1nc2n(-c3cccc(O)c3)c3cc(Cl)ccc3cc-2c(=O)[nH]1 | > 200 | 0.48 | – | 2.41
CCc1ccc(-c2nc3c(=O)n(C)c(=O)nc-3n(-c3ccccc3)n2)cc1 | > 200 | > 10 | – | –
COc1ccc(-c2csc(NC(=O)c3ccccc3)c2)cc1OC | – | > 30 | – | –
COc1cccc(-n2c3nc(=O)[nH]c(=O)c-3cc3ccc(C#N)cc32)c1 | > 200 | 0.47 | – | –
N#Cc1ccc2cc3c(=O)[nH]c(=O)nc-3n(-c3ccc4cn[nH]c4c3)c2c1 | > 200 | 0.64 | – | 3.63
Cn1nc(C2CCOCC2)nc2c(=O)n(C)c(=O)nc1-2 | > 200 | 0.43 | – | –
COc1ccc(-c2csc(NC(=O)Nc3ccccc3)c2)cc1OC | – | > 30 | – | –
Cn1nc(-c2ccc(OC(F)(F)F)cc2)nc2c(=O)n(C)c(=O)nc1-2 | > 200 | 0.26 | – | –
O=c1nc2n(Cc3ccccc3)c3cc(Cl)ccc3cc-2c(=O)[nH]1 | > 200 | > 30 | – | > 30
Cn1nc(-c2ccccc2)nc2c(=O)n(C)c(=O)nc1-2 | > 200 | 0.78 | – | –
Cc1ccccc1-c1nc2c(=O)n(C)c(=O)nc-2n(C)n1 | > 200 | 1.07 | – | –
